“And” between values parts separate entries of the source, which are not always exact repeats. Equal values may be shown once. Read-outs that look alike come from different tables or passages of the source. One block for each compound: values may come before it.
What was measured:
[1] = test system: Ca^2+- and ATP-sensitive nonselective cation channels (CA-NSCs); test: Excised inside-out patch recording of CA-NSC channel gating; assay type: biochemical, rat; details: for Inhibition of Po / effect on gating (in words): cytosolic exposure, Fig. 3 A; for Prevention of inhibition by concomitantly added ATP (in words): Fig. 3 B, 100 μM ATP for PI(4,5)P2
[2] = test system: Ca^2+- and ATP-sensitive nonselective cation channels (CA-NSCs); assay type: biochemical, rat; details: for Effect on the i([DV]) dose response curve (in words): 1 mM nucleotide
Summary of the method: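 Inside-out patches from rat brain capillary endothelial cells, cultured 5–6 d, at 25°C. Pipette: 140 mM NaCl, 30 μM benzamil, pH 7.4. Bath: 140 mM KCl or NMDG-Cl, pH 7.1, plus 1 mM CaCl2. i(V) is recorded ± 70 μM DV. KCl data get linear fits; NMDG data get GHK fits with asymptotic negative-potential slope. Currents at −40 mV ± 1 mM nucleotide are normalized to in-patch control and Hill-fitted.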

[3] = test system: Ca^2+- and ATP-sensitive nonselective cation channels (CA-NSCs); test: Ensemble fitting of kinetic binding models to the dose response curves; assay type: biochemical, rat; details: noncompetitive model with allosteric destabilization, one subunit
Summary of the method: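 Custom software ensemble-fits the two-ligand extensions of a reversible-binding scheme to 18 normalized dose response curves (Po, opening and closing rates) from inside-out patches. Error function is summed squared differences between predicted and measured values. Open-state Kds are constrained by microscopic reversibility. Unliganded opening rate is fixed at its average (−40 mV, 1 mM cytosolic Ca2+).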

[4] = test system: CA-NSC channels present in astrocytes; details: ref Chen et al., 2003; cited from earlier work
[5] = Decay of decavanadate in bath solution measured by photometry; assay type: physicochemical; details: pH = 7.1, T = 25°C
Summary of the method: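 DV stock is 50 mM Na3VO4 brought to pH 2.0, kept at +4°C, used within 24 h and diluted into bath under 90 min before use. Spectra of 1 mM Na3VO4 in bath (pH 7.1, 25°C) are taken 0–8 h after preparation against a boiled same-composition blank. DV is tracked as peak absorbance at ~390 nm, and the decay is single-exponential fitted.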

TrpM2 = details: cytosolic, ref Perraud et al., 2001, Sano et al.; cited from earlier work
TrpM4b = details: ref Nilius et al., 2004, cited from earlier work
[6] = test system: Ca^2+- and ATP-sensitive nonselective cation channels (CA-NSCs); details: read-out: [Ca2+]i required for half-maximal activation; freshly excised channels; ref Csanády and Adam-Vizi, 2003; cited from earlier work
[7] = read-out: K1/2 for inhibition of opening rate, 1 mM Ca2+ i, Vm −40 mV, no DV, Hill fit, deactivated channels
[8] = 70 μM DV, NaCl pipette, KCl bath

Compound: NC(=O)C1=CN([C@@H]2O[C@H](COP(=O)(O)OP(=O)(O)OC[C@H]3O[C@@H](n4cnc5c(N)ncnc54)[C@H](O)[C@@H]3O)[C@@H](O)[C@H]2O)C=CC1 [NADH]
- Inhibition of Po / effect on gating (in words) ([1]; 1 mM Ca2+ i, −40 mV): inhibited to a variable extent

- IC50 [1, 7]: 1.1 ± 0.2 µM
- Predicted decrease in nucleotide affinity brought upon by DV binding [3]: ~10^3 fold
Compound: Nc1ncnc2c1ncn2[C@@H]1O[C@H](COP(=O)(O)O)[C@@H](O)[C@H]1O [AMP]
- Po ([1]; 1 mM AMP in the presence of ~8 μM DV): ~0.25
- Increase of K1/2 for inhibition of Po caused by DV ([1]; ~8 μM DV vs no DV): ~90 ×
- Effect on the i([DV]) dose response curve (in words) [2]: not altered
- Nucleotide sensitivity of astrocyte CA-NSC channels (in words) [4]: insensitive

- EC50 ([1]; read-out: K1/2 for stimulation of Po, 1 mM Ca2+ i, −40 mV, no nucleotides): 0.09 µM
- EC50 ([2]; read-out: K1/2 for stimulation of single-channel conductance, no nucleotides (control), −40 mV): 1.7 ± 0.3 µM
- Time constant of decay in bath solution [5]: ~4 h
Compound: [O]=[V]([O-])([O-])[O][V]1(=[O])[O][V]2(=[O])[O][V](=[O])([O][V](=[O])([O-])[O-])[O][V](=[O])([O]2)[O][V]2(=[O])[O][V](=[O])([O][V](=[O])([O-])[O-])[O][V](=[O])([O]1)[O]2 (stereo not drawn) [DV, decavanadate]
- Increase of K1/2 for stimulation of Po caused by nucleotide ([1]; 1 mM ADP vs control): ~80 ×
- Increase of K1/2 for stimulation of Po caused by nucleotide ([1]; 1 mM AMP vs control): ~270 ×
- Increase of K1/2 for stimulation of Po caused by nucleotide ([1]; 1 mM ATP vs control): ~35 ×
- Increase of single-channel (slope) conductance relative to control [2, 8]: 34 ± 2% and ~30%
- Reversal potential [2, 8]: −1 ± 2 mV
- Slope conductance [2, 8]: 42 ± 3 pS
- Asymptotic conductance at negative potentials ([2]; 70 μM DV, NaCl pipette, NMDG-Cl bath, n = 3): 36 ± 0.5 pS
- K1/2 for conductance relative to K1/2 for stimulation of gating ([2]; higher): ~20 fold

Compound: O=P(O)(O)OP(=O)(O)O [pyrophosphate]
- Inhibition ([1]; 2 mM, n = 4): 92 ± 2%

Compound: Nc1ncnc2c1ncn2[C@@H]1O[C@H](COP(=O)(O)OP(=O)(O)OC[C@H]2OC(O)[C@H](O)[C@@H]2O)[C@@H](O)[C@H]1O (stereo partly drawn) [ADP-ribose]
- Inhibition of Po / effect on gating (in words) ([1]; 1 mM Ca2+ i, −40 mV): inhibited to a variable extent
- Effect on TrpM2 (in words) (TrpM2): activated

Compound: O=P(O)(O)O [Pi, Inorganic phosphate]
- Prevention of inhibition by concomitantly added ATP (in words) [1]: none
- Inhibition of Po / effect on gating (in words) ([1]; 1 mM Ca2+ i, −40 mV): had little effect

Compound: Nc1ncnc2c1ncn2[C@@H]1O[C@H](CO)[C@@H](O)[C@H]1O [Ado, adenosine]
- Prevention of inhibition by concomitantly added ATP (in words) [1]: none
- Inhibition of Po / effect on gating (in words) ([1]; 1 mM Ca2+ i, −40 mV): inhibited only at high concentrations

Compound: Nc1nc2c(ncn2[C@@H]2O[C@@H]3COP(=O)(O)O[C@H]3[C@H]2O)c(=O)[nH]1 [cGMP]
- Prevention of inhibition by concomitantly added ATP (in words) [1]: none
- Inhibition of Po / effect on gating (in words) ([1]; 1 mM Ca2+ i, −40 mV): failed to affect gating

Compound: O=P(O)(O)OC[C@H]1O[C@H](OP(=O)(O)OP(=O)(O)O)[C@H](O)[C@@H]1O [PRPP, phospho-ribosyl-PP]
- Prevention of inhibition by concomitantly added ATP (in words) [1]: none
- Inhibition of Po / effect on gating (in words) ([1]; 1 mM Ca2+ i, −40 mV): failed to inhibit channel activity

Compound: O=c1ccn([C@@H]2O[C@H](COP(=O)(O)OP(=O)(O)OP(=O)(O)O)[C@@H](O)[C@H]2O)c(=O)[nH]1 [UTP]
- Inhibition of Po / effect on gating (in words) ([1]; 1 mM Ca2+ i, −40 mV): compatible with inhibition
- Inhibition of TrpM4b (in words) (TrpM4b): poor inhibitors

- IC50 ([1]; read-out: K1/2 for inhibition of Po, 1 mM Ca2+ i, −80 mV): 7.3 ± 1 µM
- IC50 ([1]; read-out: K1/2 for inhibition of Po, 10 mM Ca2+ i, −40 mV): 52 ± 6 µM
- IC50 ([1]; read-out: K1/2 for inhibition of Po, freshly excised (~10 s) channels in 100 μM Ca2+, −40 mV, tentative analysis): 34 ± 3 µM
- IC50 [1, 7]: 11 ± 2 µM
- IC50 ([1]; read-out: K1/2 for inhibition of opening rate, 1 mM Ca2+ i, −80 mV): 8.4 ± 2 µM
- IC50 ([1]; read-out: K1/2 for inhibition of opening rate, 10 mM Ca2+ i, −40 mV): 14 ± 5 µM
- IC50 ([1]; read-out: K1/2 for inhibition of opening rate, freshly excised (~10 s) channels in 100 μM Ca2+, −40 mV, tentative analysis): 15 ± 2 µM
- Predicted decrease in nucleotide affinity brought upon by DV binding [3]: ~200 fold
Compound: Nc1ncnc2c1ncn2[C@@H]1O[C@H](COP(=O)(O)OP(=O)(O)OP(=O)(O)O)[C@@H](O)[C@H]1O [ATP]
- Increase of K1/2 for inhibition of Po ([1]; 10 mM vs 1 mM Ca2+ i): ~3 fold
- Opening rate (normalized) ([1]; (b) 10 μM total ATP, 1 mM free Ca2+, 2 mM free Mg2+): 0.62 ± 0.12 (n = 3)
- Opening rate (normalized) ([1]; (c) 10 μM total ATP, 10 mM free Ca2+, 2.01 mM free Mg2+): 0.61 ± 0.10 (n = 4)
- Opening rate (normalized) ([1]; (d) 100 μM total ATP, 1 mM free Ca2+, 0.184 mM free Mg2+): 0.094 ± 0.043 (n = 6)
- Opening rate (normalized) ([1]; (e) 100 μM total ATP, 1 mM free Ca2+, 2.03 mM free Mg2+): 0.10 ± 0.03 (n = 14)
- Opening rate (normalized) ([1]; (f) 100 μM total ATP, 1 mM free Ca2+, 9.91 mM free Mg2+): 0.16 ± 0.06 (n = 6)
- Increase of K1/2 for inhibition of Po caused by DV ([1]; ~1.6 μM DV vs no DV): ~40 ×
- Decrease of K1/2 for inhibition of Po ([1]; −80 mV vs −40 mV): ≈ 2 fold
- Effect on the i([DV]) dose response curve (in words) [2]: not altered
- Fraction of TrpM4b current insensitive to nucleotide (TrpM4b; even millimolar [ATP]): ~20%
- Nucleotide sensitivity of astrocyte CA-NSC channels (in words) [4]: inhibited

Compound: NC(=O)c1ccc[n+]([C@@H]2O[C@H](COP(=O)([O-])OP(=O)(O)OC[C@H]3O[C@@H](n4cnc5c(N)ncnc54)[C@H](OP(=O)(O)O)[C@@H]3O)[C@@H](O)[C@H]2O)c1 [NADP^+]
- Inhibition of Po / effect on gating (in words) ([1]; 1 mM Ca2+ i, −40 mV): inhibited to a variable extent

Compound: NC(=O)C1=CN([C@@H]2O[C@H](COP(=O)(O)OP(=O)(O)OC[C@H]3O[C@@H](n4cnc5c(N)ncnc54)[C@H](OP(=O)(O)O)[C@@H]3O)[C@@H](O)[C@H]2O)C=CC1 [NADPH]
- Inhibition of Po / effect on gating (in words) ([1]; 1 mM Ca2+ i, −40 mV): inhibited to a variable extent

Compound: O=C[C@H](O)[C@H](O)[C@H](O)COP(=O)(O)O [ribose-5P]
- Prevention of inhibition by concomitantly added ATP (in words) [1]: none
- Inhibition of Po / effect on gating (in words) ([1]; 1 mM Ca2+ i, −40 mV): failed to inhibit channel activity

Compound: [Ca+2] [Ca^2+]
- EC50 [6]: ~20 µM

Compound: N=c1c2ncn3c2ncn1[C@@H]1O[C@H](COP(=O)(O)OP(=O)(O)OC[C@H]2O[C@@H]3[C@H](O)[C@@H]2O)[C@@H](O)[C@H]1O [cADP-ribose]
- Prevention of inhibition by concomitantly added ATP (in words) [1]: none
- Inhibition of Po / effect on gating (in words) ([1]; 1 mM Ca2+ i, −40 mV): failed to inhibit channel activity

Compound: phosphatidyl inositol 4,5-bisphosphate [PI(4,5)P2]
- Inhibition of Po / effect on gating (in words) ([1]; 1 mM Ca2+ i, −40 mV): affected neither CA-NSC gating

Compound: [O]=[V]([O-])([O-])[O-] [orthovanadate]
- Effect of vanadate solution on CA-NSC gating (in words) ([1]; 1-mM vanadate solution, 1 mM Ca2+ i): robust stimulation of channel gating to a Po close to unity
- Increase in single-channel current size ([2]; 1-mM orthovanadate solution (untreated, contains trace DV)): ~30%

Compound: Nc1ncnc2c1ncn2[C@@H]1O[C@H](COP(=O)(O)OP(=O)(O)OC[C@H]2O[C@@H]([n+]3cccc(C(=O)O)c3)[C@H](O)[C@@H]2O)[C@@H](O)[C@H]1OP(=O)(O)O [NAADP]
- Inhibition of Po / effect on gating (in words) ([1]; 1 mM Ca2+ i, −40 mV): inhibited to a variable extent

Compound: Nc1nc2c(ncn2[C@@H]2O[C@H](COP(=O)(O)OP(=O)(O)OP(=O)(O)O)[C@@H](O)[C@H]2O)c(=O)[nH]1 [GTP]
- Inhibition of Po / effect on gating (in words) ([1]; 1 mM Ca2+ i, −40 mV): compatible with inhibition
- Inhibition of TrpM4b (in words) (TrpM4b): poor inhibitors

Compound: NC(=O)c1ccc[n+]([C@@H]2O[C@H](COP(=O)([O-])OP(=O)(O)OC[C@H]3O[C@@H](n4cnc5c(N)ncnc54)[C@H](O)[C@@H]3O)[C@@H](O)[C@H]2O)c1 [NAD^+]
- Inhibition of Po / effect on gating (in words) ([1]; 1 mM Ca2+ i, −40 mV): inhibited to a variable extent
- Effect on TrpM2 (in words) (TrpM2): activated

Compound: Nc1ncnc2c1ncn2[C@@H]1O[C@H](COP(=O)(O)OP(=O)(O)NP(=O)(O)O)[C@@H](O)[C@H]1O [AMPPNP]
- Inhibition of Po / effect on gating (in words) ([1]; 1 mM Ca2+ i, −40 mV): effectively inhibited

- IC50 [1, 7]: 4.3 ± 0.5 µM
- Predicted decrease in nucleotide affinity brought upon by DV binding [3]: ~10^5 fold
Compound: Nc1ncnc2c1ncn2[C@@H]1O[C@H](COP(=O)(O)OP(=O)(O)O)[C@@H](O)[C@H]1O [ADP]
- Increase of K1/2 for inhibition of Po caused by DV ([1]; ~1.6 μM DV vs no DV): ~20 ×
- Effect on the i([DV]) dose response curve (in words) [2]: not altered
- Inhibition of TrpM4b (in words) (TrpM4b): the most potent inhibitor
- Nucleotide sensitivity of astrocyte CA-NSC channels (in words) [4]: insensitive

Reference: paper PMC2234573 (The Journal of General Physiology, 2004)
